According to article PMC3016151 (Investigational New Drugs, 2009):

Columns and labels:
[1] = phase I and pharmacological study; cited from earlier work
[2] = Pharmacokinetics of telatinib in phase I patients; type: in vivo, human; details: for Dose normalized AUC, mean: cycle 1 day 14, 150 mg tablets
[3] = test system: patients with advanced or metastatic solid tumors; experiment: Telatinib-induced toxicity in phase I patients; type: in vivo, human
Method in brief: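 Patients with advanced or metastatic solid tumours (ECOG ≤2) took test compound orally, od or bid, continuously (20 mg od to 1,500 mg bid). Adverse events were graded by NCI-CTC v3.0 over all treatment cycles. KDR and FLT4 SNPs were TaqMan-genotyped on a dynamic array using DNA from residual frozen blood. Toxicity was compared by two-sided chi-square (3×2 genotype; 2×2 carrier vs noncarrier).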

[4] = test system: adenosine triphosphate binding cassette (ABC) B1 (ABCB1) transporter; details: in vitro studies; data on file at Bayer Pharmaceuticals Corporation; cited from earlier work
[5] = all treatment cycles, 33 patients, all dose levels

**Q.** With `CNC(=O)c1cc(COc2nnc(Nc3ccc(Cl)cc3)c3ccoc23)ccn1` [telatinib, Telatinib] as the molecule, how does the “AUC(0–12) interpatient variability, % coefficient of variation” value [1] read?
**A.** 20–150%

**Q.** And the “Cmax interpatient variability, % coefficient of variation” value [1]?
**A.** 20–150%

**Q.** And the “dose proportionality of pharmacokinetics” value [1]?
**A.** dose proportional

**Q.** What about the “Dose normalized AUC, mean” value ([2]; ABCB1 1236C>T genotype CC, n=9) of the same molecule?
**A.** 7.84

**Q.** What about the “Dose normalized AUC, mean” value ([2]; ABCB1 1236C>T genotype CT, n=15) of the same molecule?
**A.** 11.60

**Q.** What about the “Dose normalized AUC, mean” value ([2]; ABCB1 1236C>T genotype TT, n=5) of the same molecule?
**A.** 4.82

**Q.** What about the “Dose normalized AUC, mean” value ([2]; ABCB1 2677G>A/T genotype GG, n=9) of the same molecule?
**A.** 7.84

**Q.** What about the “Dose normalized AUC, mean” value ([2]; ABCB1 2677G>A/T genotype TG, n=15) of the same molecule?
**A.** 11.60

**Q.** What about the “Dose normalized AUC, mean” value ([2]; ABCB1 2677G>A/T genotype TT, n=5) of the same molecule?
**A.** 4.82

**Q.** And the “Dose normalized AUC, mean” value ([2]; ABCB1 3435C>T genotype CC, n=7)?
**A.** 7.30

**Q.** And the “Dose normalized AUC, mean” value ([2]; ABCB1 3435C>T genotype CT, n=16)?
**A.** 11.10

**Q.** And the “Dose normalized AUC, mean” value ([2]; ABCB1 3435C>T genotype TT, n=6)?
**A.** 6.65

**Q.** What about the “Dose normalized AUC, mean” value ([2]; ABCB1 -129T>C genotype CC, n=1) of the same molecule?
**A.** 11.79

**Q.** And the “Dose normalized AUC, mean” value ([2]; ABCB1 -129T>C genotype TC, n=2)?
**A.** 15.65

**Q.** And the “Dose normalized AUC, mean” value ([2]; ABCB1 -129T>C genotype TT, n=26)?
**A.** 8.67

**Q.** And the “Dose normalized AUC, mean” value ([2]; ABCC1 825T>C genotype TC, n=11)?
**A.** 10.90

**Q.** What about the “Dose normalized AUC, mean” value ([2]; ABCC1 825T>C genotype TT, n=18) of the same molecule?
**A.** 8.26

**Q.** What about the “Dose normalized AUC, mean” value ([2]; ABCC1 1062T>C genotype CC, n=2) of the same molecule?
**A.** 13.45

**Q.** And the “Dose normalized AUC, mean” value ([2]; ABCC1 1062T>C genotype TC, n=10)?
**A.** 9.95

**Q.** What about the “Dose normalized AUC, mean” value ([2]; ABCC1 1062T>C genotype TT, n=17) of the same molecule?
**A.** 8.36

**Q.** And the “Dose normalized AUC, mean” value ([2]; ABCC1 2012G>T genotype GG, n=24)?
**A.** 8.80

**Q.** And the “Dose normalized AUC, mean” value ([2]; ABCC1 2012G>T genotype GT, n=4)?
**A.** 13.46

**Q.** What about the “Dose normalized AUC, mean” value ([2]; ABCC1 2012G>T genotype TT, n=1) of the same molecule?
**A.** 3.63

**Q.** And the “Dose normalized AUC, mean” value ([2]; ABCC1 rs129081 genotype CC, n=5)?
**A.** 10.22

**Q.** And the “Dose normalized AUC, mean” value ([2]; ABCC1 rs129081 genotype GC, n=15)?
**A.** 10.44

**Q.** What about the “Dose normalized AUC, mean” value ([2]; ABCC1 rs129081 genotype GG, n=9) of the same molecule?
**A.** 6.77

**Q.** What about the “Dose normalized AUC, mean” value ([2]; ABCG2 346G>A genotype AG, n=4) of the same molecule?
**A.** 6.00

**Q.** What about the “Dose normalized AUC, mean” value ([2]; ABCG2 346G>A genotype GG, n=25) of the same molecule?
**A.** 9.78

**Q.** And the “Dose normalized AUC, mean” value ([2]; ABCG2 421C>A genotype CA, n=6)?
**A.** 10.48

**Q.** What about the “Dose normalized AUC, mean” value ([2]; ABCG2 421C>A genotype CC, n=23) of the same molecule?
**A.** 8.95

**Q.** What about the “Dose normalized AUC(0–12), mean (range)” value ([2]; oral, cycle 1 day 14 (steady-state), AUC(0–12)/actual dose) of the same molecule?
**A.** 9.26 (0.98–34.60) µg.hr/L per mg of dose

**Q.** And the “Grade 3–4 toxicity, number of patients” value ([3]; 33 patients)?
**A.** 3 patients

**Q.** What about the “Hypertension (most frequently observed side-effect), number of patients” value ([3]; 33 patients, unrelated to dose) of the same molecule?
**A.** 7 n

**Q.** What about the “Toxicity: any toxicity grade 1–4 all cycles, No (number of patients)” value (from here on “Toxicity … No (number of patients)”) ([3]; FLT4 1480A>G genotype AA) of the same molecule?
**A.** 7

**Q.** And the “Toxicity: any toxicity grade 1–4 all cycles, Yes (number of patients)” value (from here on “Toxicity … Yes (number of patients)”) ([3]; FLT4 1480A>G genotype AA)?
**A.** 20

**Q.** And the “Toxicity … No (number of patients)” value ([3]; FLT4 1480A>G genotype AG)?
**A.** 3

**Q.** And the “Toxicity … Yes (number of patients)” value ([3]; FLT4 1480A>G genotype AG)?
**A.** 3

**Q.** And the “Toxicity … No (number of patients)” value ([3]; FLT4 2670C>G genotype CC)?
**A.** 6

**Q.** And the “Toxicity … Yes (number of patients)” value ([3]; FLT4 2670C>G genotype CC)?
**A.** 11

**Q.** What about the “Toxicity … No (number of patients)” value ([3]; FLT4 2670C>G genotype CG) of the same molecule?
**A.** 3

**Q.** And the “Toxicity … Yes (number of patients)” value ([3]; FLT4 2670C>G genotype CG)?
**A.** 9

**Q.** What about the “Toxicity … No (number of patients)” value ([3]; FLT4 2670C>G genotype GG) of the same molecule?
**A.** 1

**Q.** What about the “Toxicity … Yes (number of patients)” value ([3]; FLT4 2670C>G genotype GG) of the same molecule?
**A.** 3

**Q.** What about the “Toxicity … No (number of patients)” value ([3]; KDR 1192G>A genotype CC) of the same molecule?
**A.** 5

**Q.** What about the “Toxicity … Yes (number of patients)” value ([3]; KDR 1192G>A genotype CC) of the same molecule?
**A.** 19

**Q.** And the “Toxicity … No (number of patients)” value ([3]; KDR 1192G>A genotype TC)?
**A.** 4

**Q.** What about the “Toxicity … Yes (number of patients)” value ([3]; KDR 1192G>A genotype TC) of the same molecule?
**A.** 4

**Q.** And the “Toxicity … No (number of patients)” value ([3]; KDR 1192G>A genotype TT)?
**A.** 1

**Q.** And the “Toxicity … Yes (number of patients)” value ([3]; KDR 1192G>A genotype TT)?
**A.** 0

**Q.** And the “Toxicity … No (number of patients)” value ([3]; KDR 1719A>T genotype AA)?
**A.** 1

**Q.** What about the “Toxicity … Yes (number of patients)” value ([3]; KDR 1719A>T genotype AA) of the same molecule?
**A.** 1

**Q.** What about the “Toxicity … No (number of patients)” value ([3]; KDR 1719A>T genotype TA) of the same molecule?
**A.** 4

**Q.** And the “Toxicity … Yes (number of patients)” value ([3]; KDR 1719A>T genotype TA)?
**A.** 9

**Q.** What about the “Toxicity … No (number of patients)” value ([3]; KDR 1719A>T genotype TT) of the same molecule?
**A.** 5

**Q.** What about the “Toxicity … Yes (number of patients)” value ([3]; KDR 1719A>T genotype TT) of the same molecule?
**A.** 13

**Q.** And the “Toxicity … No (number of patients)” value ([3]; KDR -604T>C genotype CC)?
**A.** 3

**Q.** What about the “Toxicity … Yes (number of patients)” value ([3]; KDR -604T>C genotype CC) of the same molecule?
**A.** 7

**Q.** What about the “Toxicity … No (number of patients)” value ([3]; KDR -604T>C genotype CT) of the same molecule?
**A.** 5

**Q.** And the “Toxicity … Yes (number of patients)” value ([3]; KDR -604T>C genotype CT)?
**A.** 13

**Q.** And the “Toxicity … No (number of patients)” value ([3]; KDR -604T>C genotype TT)?
**A.** 2

**Q.** What about the “Toxicity … Yes (number of patients)” value ([3]; KDR -604T>C genotype TT) of the same molecule?
**A.** 3

**Q.** And the “Any toxicity grade 1–4, patients” value [3, 5]?
**A.** 23 (70) n (%)

**Q.** And the “Any toxicity grade 3 or 4, patients” value [3, 5]?
**A.** 3 (9) n (%)

**Q.** What about the “Hypertension grade 1–4, patients” value [3, 5] of the same molecule?
**A.** 7 (21) n (%)

**Q.** What about the “Hypertension grade 3 or 4, patients” value [3, 5] of the same molecule?
**A.** 2 (6) n (%)

**Q.** And the “any grade 1–4 toxicity, number of patients” value ([3]; during all treatment cycles)?
**A.** 23 out of 33 patients

**Q.** What about the “any grade 1–4 toxicity, share of patients” value ([3]; during all treatment cycles, 33 patients) of the same molecule?
**A.** 70%

**Q.** What about the “substrate of the ABCB1 transporter” value [4] of the same molecule?
**A.** weak substrate
